# Experimental data: ChEMBL document CHEMBL4014288, “Targeted Antibiotic Delivery: Selective Siderophore Conjugation with Daptomycin Confers Potent Activity against Multidrug Resistant Acinetobacter baumannii Both in Vitro and in Vivo” (J Med Chem, 2017)
# Active and inactive are the calls of the source. The rule behind the calls is not given here.
# Tests used:
# Mus musculus = experiment: Toxicity in ICR mouse at 250 mg/kg, iv after 21 to 22 days; assay type: organism-based; settings: in vivo
# Acinetobacter baumannii [1] = experiment: Antibacterial activity against Acinetobacter baumannii ARC 5081 after 18 hrs by broth microdilution method; assay type: functional; settings: ARC 5081, 18 h
# Acinetobacter baumannii [2] = experiment: Antibacterial activity against Acinetobacter baumannii ATCC 17961 infected in ICR mouse assessed as mouse survival rate at 5 mg/kg, iv administered at 30 mins and 24.5 hrs post infection measured 7 days post infection relative to vehicle-treated control; assay type: functional; settings: ATCC 17961, iv
# Summary of the method: (§1)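 Sepsis model in 6- to 8-week-old female ICR mice infected intraperitoneally with A. baumannii ATCC 17961. Treatment given intravenously at 30 min and again at 24.5 h after infection, at 25, 10 or 5 mg/kg. Saline vehicle group as control. Five mice per dose group and six in the vehicle group. Read-out was survival.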
# Burkholderia multivorans = experiment: Antibacterial activity against Burkholderia multivorans AU0100 after 18 hrs by broth microdilution method; assay type: functional; settings: AU0100, 18 h
# Acinetobacter baumannii [3] = experiment: Antibacterial activity against Acinetobacter baumannii ARC 5079 after 18 hrs by broth microdilution method; assay type: functional; settings: ARC 5079, 18 h
# Acinetobacter baumannii [4] = experiment: Antibacterial activity against Acinetobacter baumannii ATCC BAA 1797 after 18 hrs by broth microdilution method; assay type: functional; settings: ATCC BAA 1797, 18 h
# Acinetobacter baumannii [5] = experiment: Antibacterial activity against Acinetobacter baumannii ARC 3484 after 18 hrs by broth microdilution method; assay type: functional; settings: ARC 3484, 18 h
# Acinetobacter baumannii [6] = experiment: Antibacterial activity against Acinetobacter baumannii ATCC BAA 1800 after 18 hrs by broth microdilution method; assay type: functional; settings: ATCC BAA 1800, 18 h
# Pseudomonas aeruginosa = experiment: Antibacterial activity against Pseudomonas aeruginosa PAO1 after 18 hrs by broth microdilution method; assay type: functional; settings: PAO1, 18 h
# Acinetobacter baumannii [7] = experiment: Antibacterial activity against Acinetobacter baumannii ATCC 17961 infected in ICR mouse assessed as mouse survival rate at 25 mg/kg, iv administered at 30 mins and 24.5 hrs post infection measured 7 days post infection relative to vehicle-treated control; assay type: functional; settings: ATCC 17961, iv; summary of the method: as §1
# Escherichia coli = experiment: Antibacterial activity against Escherichia coli DCO after 18 hrs by broth microdilution method; assay type: functional
# Staphylococcus aureus [8] = experiment: Antibacterial activity against Staphylococcus aureus ATCC 11632 after 18 hrs by broth microdilution method; assay type: functional; settings: ATCC 11632, 18 h
# Acinetobacter baumannii [9] = experiment: Antibacterial activity against Acinetobacter baumannii ATCC BAA 1710 after 18 hrs by broth microdilution method; assay type: functional; settings: ATCC BAA 1710, 18 h
# Acinetobacter baumannii [10] = experiment: Antibacterial activity against Acinetobacter baumannii ATCC BAA 1793 after 18 hrs by broth microdilution method; assay type: functional; settings: ATCC BAA 1793, 18 h
# Staphylococcus aureus [11] = experiment: Antibacterial activity against Staphylococcus aureus SG511 after 18 hrs by broth microdilution method; assay type: functional; settings: SG511, 18 h
# Acinetobacter baumannii [12] = experiment: Antibacterial activity against Acinetobacter baumannii ATCC 19606 after 18 hrs by broth microdilution method; assay type: functional; settings: ATCC 19606, 18 h
# Acinetobacter baumannii [13] = experiment: Antibacterial activity against Acinetobacter baumannii ATCC 17961 after 18 hrs by broth microdilution method; assay type: functional; settings: ATCC 17961, 18 h
# Acinetobacter baumannii [14] = experiment: Antibacterial activity against Acinetobacter baumannii ARC 3486 after 18 hrs by broth microdilution method; assay type: functional; settings: ARC 3486, 18 h
# Acinetobacter baumannii [15] = experiment: Antibacterial activity against Acinetobacter baumannii ATCC 17961 infected in ICR mouse assessed as mouse survival rate at 10 mg/kg, iv administered at 30 mins and 24.5 hrs post infection measured 7 days post infection relative to vehicle-treated control; assay type: functional; settings: ATCC 17961, iv; summary of the method: as §1
# [16] = Binding affinity to ferric ion
# [17] = Binding affinity to ferric ion at 5 mg after 18 hrs by LC-MS analysis
# Summary of the method: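 Ferric complex made by adding Fe(acac)3 (1.1 mg) in MeOH (1 mL) to conjugate (5.0 mg) in MeOH (1 mL). Analysed by LC on a C18 column (2.2 μm particles) at 40 °C, with a water/acetonitrile mobile phase. UV-vis diode-array detection over 190−400 nm, plus MS.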
# Acinetobacter baumannii [18] = experiment: Antibacterial activity against Acinetobacter baumannii ATCC 17961 infected in ICR mouse assessed as mouse survival rate at 50 mg/kg, iv administered at 30 mins and 24.5 hrs post infection measured 7 days post infection; assay type: functional, organism-based
# Summary of the method: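 Female ICR mice, 6 to 8 weeks old, infected intraperitoneally with A. baumannii ATCC 17961 (sepsis model). Treatments were given intravenously at 30 min and 24.5 h after infection, with saline as vehicle. Survival was scored as the fraction of mice alive per group (3 to 6 mice per group).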
SMILES,MIC (Acinetobacter baumannii [1]),MIC (Burkholderia multivorans),MIC (Acinetobacter baumannii [3]),MIC (Acinetobacter baumannii [4]),MIC (Acinetobacter baumannii [5]),MIC (Acinetobacter baumannii [6]),MIC (Pseudomonas aeruginosa),MIC (Escherichia coli),MIC (Staphylococcus aureus [8]),MIC (Acinetobacter baumannii [9]),MIC (Acinetobacter baumannii [10]),MIC (Staphylococcus aureus [11]),MIC (Acinetobacter baumannii [12]),MIC (Acinetobacter baumannii [13]),MIC (Acinetobacter baumannii [14]),other results
CCCCCCCCCC(=O)N[C@@H](Cc1c[nH]c2ccccc12)C(=O)N[C@H](CC(N)=O)C(=O)N[C@@H](CC(=O)O)C(=O)N[C@@H]1C(=O)NCC(=O)N[C@@H](CCCNC(=O)CCCC(=O)N(O)CCCCCNC(=O)CCC(=O)N(CCCCNC(=O)c2cccc(O)c2O)CCCNC(=O)c2cccc(O)c2O)C(=O)N[C@@H](CC(=O)O)C(=O)N[C@H](C)C(=O)N[C@@H](CC(=O)O)C(=O)NCC(=O)N[C@H](CO)C(=O)N[C@@H]([C@@H](C)CC(=O)O)C(=O)N[C@@H](CC(=O)c2ccccc2N)C(=O)O[C@@H]1C [listing 1 of 2 here],,,,,,,,,,,,,,,,Activity (Mus musculus): Non-Toxic
CCCCCCCCCC(=O)N[C@@H](Cc1c[nH]c2ccccc12)C(=O)N[C@H](CC(N)=O)C(=O)N[C@@H](CC(=O)O)C(=O)N[C@@H]1C(=O)NCC(=O)N[C@@H](CCCNC(=O)CCCC(=O)N(O)CCCCCNC(=O)CCC(=O)N(CCCCNC(=O)c2cccc(O)c2O)CCCNC(=O)c2cccc(O)c2O)C(=O)N[C@@H](CC(=O)O)C(=O)N[C@H](C)C(=O)N[C@@H](CC(=O)O)C(=O)NCC(=O)N[C@H](CO)C(=O)N[C@@H]([C@@H](C)CC(=O)O)C(=O)N[C@@H](CC(=O)c2ccccc2N)C(=O)O[C@@H]1C [listing 2 of 2 here],0.4 µM,> 100 µM,0.8 µM,0.8 µM,0.4 µM,0.8 µM,> 100 µM,> 100 µM,12.5 µM,0.8 µM,0.8 µM,6 µM,0.8 µM,0.4 µM,0.4 µM,survival at 5 mg/kg (Acinetobacter baumannii [2]): 20%; survival at 25 mg/kg (Acinetobacter baumannii [7]): 80%; survival at 10 mg/kg (Acinetobacter baumannii [15]): 80%
CCCCCCCCCC(=O)N[C@@H](Cc1c[nH]c2ccccc12)C(=O)N[C@@H](CC(N)=O)C(=O)N[C@@H](CC(=O)O)C(=O)N[C@@H]1C(=O)NCC(=O)N[C@@H](CCCNC(=O)CCCC(=O)N(CCCCCNC(=O)CCC(=O)N(CCCCNC(=O)c2cccc(OCc3ccccc3)c2OCc2ccccc2)CCCNC(=O)c2cccc(OCc3ccccc3)c2OCc2ccccc2)OCc2ccccc2)C(=O)N[C@@H](CC(=O)O)C(=O)N[C@H](C)C(=O)N[C@@H](CC(=O)O)C(=O)NCC(=O)N[C@H](CO)C(=O)N[C@@H]([C@@H](C)CC(=O)O)C(=O)N[C@@H](CC(=O)c2ccccc2N)C(=O)O[C@@H]1C,> 50 µM,,> 50 µM,> 50 µM,> 50 µM,> 50 µM,,,,> 50 µM,> 50 µM,,> 50 µM,> 50 µM,> 50 µM,Activity [16]: inactive
CCCCCCCCCC(=O)N[C@@H](Cc1c[nH]c2ccccc12)C(=O)N[C@@H](CC(N)=O)C(=O)N[C@@H](CC(=O)O)C(=O)N[C@@H]1C(=O)NCC(=O)N[C@@H](CCCNC(=O)CCCC(=O)N(O)CCCCCNC(=O)CCC(=O)N(CCCCNC(=O)c2cccc(O)c2O)CCCNC(=O)c2cccc(O)c2O)C(=O)N[C@@H](CC(=O)O)C(=O)N[C@H](C)C(=O)N[C@@H](CC(=O)O)C(=O)NCC(=O)N[C@H](CO)C(=O)N[C@@H]([C@@H](C)CC(=O)O)C(=O)N[C@@H](CC(=O)c2ccccc2N)C(=O)O[C@@H]1C,,,,,,,,,,,,,,,,Activity [17]: Active
NCC[C@H](O)C(=O)N[C@@H]1C[C@H](N)[C@@H](O[C@H]2O[C@H](CN)[C@@H](O)[C@H](O)[C@H]2O)[C@H](O)[C@H]1O[C@H]1O[C@H](CO)[C@@H](O)[C@H](N)[C@H]1O [AMIKACIN],> 50 µM,,> 50 µM,27 µM,> 27 µM,> 50 µM,,,,> 50 µM,> 50 µM,,3.4 µM,1.7 µM,> 50 µM,
O=C(O)c1cn(C2CC2)c2cc(N3CCNCC3)c(F)cc2c1=O [CIPROFLOXACIN],> 25 µM,> 25 µM,> 25 µM,> 25 µM,> 25 µM,> 25 µM,0.5 µM,0.5 µM,0.5 µM,> 25 µM,> 25 µM,0.5 µM,0.8 µM,0.2 µM,> 25 µM,
CCCCCCCCCC(=O)N[C@@H](Cc1c[nH]c2ccccc12)C(=O)N[C@@H](CC(N)=O)C(=O)N[C@@H](CC(=O)O)C(=O)N[C@@H]1C(=O)NCC(=O)N[C@@H](CCCN)C(=O)N[C@@H](CC(=O)O)C(=O)N[C@H](C)C(=O)N[C@@H](CC(=O)O)C(=O)NCC(=O)N[C@H](CO)C(=O)N[C@@H]([C@H](C)CC(=O)O)C(=O)N[C@@H](CC(=O)c2ccccc2N)C(=O)O[C@@H]1C [DAPTOMYCIN],> 100 µM,> 100 µM,> 100 µM,> 100 µM,> 100 µM,> 100 µM,> 100 µM,> 100 µM,0.4 µM,> 100 µM,> 100 µM,0.05 µM,,> 100 µM,> 100 µM,Activity (Acinetobacter baumannii [18]): inactive
